# Screening results from PubChem BioAssay.
# Shown are actives, neighbours in structure and some others; about 4.1% of the full set was active somewhere.
# MrgX1 antagonist: antagonists of human MrgX1 receptor, primary screen, HEK293 cells, Fluo-4 calcium flux. Mas-related G-protein coupled receptor member X1 (Homo sapiens), Q96LB2. BAM8-22 antagonism; active compounds read low. B-score at 10 µM. actives 1.3% (n = 310,000);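 active = calcium-response B-score plate-corrected more than 3 library SD below zero, starting fluorescence within 5 deviations, no agonist response on first addition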;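 note: peak minus trough fluorescence over baseline after final BAM8-22 challenge near maximal dose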
# Kir21 inh: inhibitors of mouse Kir2.1 inward-rectifier potassium channel. HEK293-Kir2.1, FluxOR thallium flux fluorescence; active compounds read low. B-score at 10 µM. actives 0.85% (n = 310,000). AID 1672, 2009;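 active = fluorescence ratio B-score at or below minus 3 SD of library scores, with starting-brightness B-score within 2 SD, cut at about -4.2 in these data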;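 note: channel flux triggered by added potassium and thallium sulfate stimulus; B-score of peak minus minimum fluorescence over baseline after thallium stimulus; more negative B-score means stronger Kir2.1 block with less thallium influx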
# Target sequence (P35561 whole entry, looked up): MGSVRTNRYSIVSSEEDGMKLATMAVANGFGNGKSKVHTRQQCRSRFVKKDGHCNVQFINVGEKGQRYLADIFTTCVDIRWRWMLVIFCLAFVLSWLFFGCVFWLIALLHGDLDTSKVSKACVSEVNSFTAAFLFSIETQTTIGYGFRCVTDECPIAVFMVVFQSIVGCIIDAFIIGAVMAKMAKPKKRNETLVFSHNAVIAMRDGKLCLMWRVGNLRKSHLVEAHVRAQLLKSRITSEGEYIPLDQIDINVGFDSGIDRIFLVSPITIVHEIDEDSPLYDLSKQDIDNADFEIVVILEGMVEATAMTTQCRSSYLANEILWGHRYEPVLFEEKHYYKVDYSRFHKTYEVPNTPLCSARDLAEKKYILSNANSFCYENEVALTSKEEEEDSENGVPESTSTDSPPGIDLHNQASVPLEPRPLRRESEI
# RGS4 act: RGS4 potentiators or activators, primary screen, cell-based, HEK293 M3R inducible RGS4, calcium flux; carbachol calcium flux Fluo4; active compounds read low; AID 463111, 2010; actives 0.92% (n = 310,000); B-score at 10 µM;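 active = B-score of the integrated calcium signal more than 4 SD below the library mean, with starting fluorescence not abnormally high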;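 note: negative B-score means reduced calcium response which marks RGS4 activation or potentiation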
#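 Assay system: Inducible-RGS4 HEK293 cells carrying M3 receptor | Schedule: Compound preincubation 20 min at room temperature before agonist | Signal: Kinetic calcium fluorescence imaging with Fluo4-AM dye, 2 µM | Read-out basis: B score from integrated fluorescence ratio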
# MrgX1 allo act: positive allosteric modulators of MrgX1, primary screen, HEK293 cells, Fluo-4 calcium flux; FDSS; active compounds read high; actives 0.63% (n = 310,000); B-score at 10 µM; Mas-related G-protein coupled receptor member X1 (Homo sapiens), Q96LB2; AID 588675, 2011;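 active = plate-corrected calcium response at least 3 library SD above typical, normal starting fluorescence, not activating the receptor alone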;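 note: compound read alongside a low EC10 to EC30 dose of BAM8-22 agonist; peak minus trough fluorescence over baseline measured at the second addition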
# RGS4 inh: RGS4 inhibitors, primary screen, cell-based, HEK293 M3R inducible RGS4, calcium flux | Regulator of G-protein signaling 4 (Homo sapiens), P49798 | Fluo-4 calcium flux; active compounds read high; triggered by carbachol at its EC20 | B-score at 10 µM | actives 0.45% (n = 310,000) | AID 463165, 2010;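 active = B-score, a plate-corrected calcium signal, over three deviations above library mean, with baseline fluorescence within five deviations of library mean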;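 note: RGS4 expression induced by doxycycline in cells with stable M3 receptor; B-score is computed from the integrated fluorescence ratio over baseline after carbachol; higher B-score means a larger calcium signal and so more RGS4 inhibition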
# Target sequence (P49798 whole entry, looked up): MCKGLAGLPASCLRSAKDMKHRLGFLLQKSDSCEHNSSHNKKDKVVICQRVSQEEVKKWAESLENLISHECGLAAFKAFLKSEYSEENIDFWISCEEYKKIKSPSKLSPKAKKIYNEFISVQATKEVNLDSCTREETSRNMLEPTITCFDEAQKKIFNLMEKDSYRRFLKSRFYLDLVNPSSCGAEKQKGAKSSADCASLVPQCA
# MrgX1 ag: agonists of human MrgX1 receptor, primary screen, HEK293 cells, Fluo-4 calcium flux | Fluo-4 calcium fluorescence, agonist mode; active compounds read high | AID 588627, 2011 | actives 0.44% (n = 310,000) | B-score at 10 µM | Mas-related G-protein coupled receptor member X1 (Homo sapiens), Q96LB2;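 active = calcium response B-score plate-corrected fluorescence ratio at least 3 library SD, with starting fluorescence B-score inside 5 SD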
#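 times = overnight plating, then 30 min 37 °C plus 30 min room-temperature dye loading | assay system = stable human MrgX1 HEK293 cell line | input = fifteen thousand cells per well | signal = kinetic calcium dye fluorescence, Fluo-4 NW | dosing = compound delivered in addition one of three | read-out = B-scored fluorescence response ratio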
# Active calls of the source: *; i = inactive.
SMILES,MrgX1 antagonist,Kir21 inh,RGS4 act,MrgX1 allo act,RGS4 inh,MrgX1 ag
CCC[n+]1c(C)sc2c(OC)ccc(OC)c21,-5.5*,-1.4,i,i,i,i
Clc1ccc2c(NCc3ccccn3)ccnc2c1,i,2.6,i,i,i,i
O=C(Nc1ccccc1)c1ccc(-c2ccc(Br)cc2)o1,i,0.03,i,i,i,i
COCCn1c(CCC(=O)O)ccc1-c1cccs1,i,1.4,i,i,i,i
Cc1noc(C)c1C(=O)N1CCCC(C(=O)c2cccc(OC(C)C)c2)C1 (centres undefined),i,0.27,i,i,i,i
Cn1ccnc1SCCNC(=O)C1CCC(=O)N(Cc2ccc(Cl)cc2)C1 (centres undefined),i,-0.7,i,i,i,i
COc1ccc(NC(=O)COc2ccccc2Cc2ccccc2)cc1S(N)(=O)=O,i,-1.8,i,i,i,i
O=C1/C(=C/c2ccco2)CCC1C1CCCC1 (centres undefined),i,-1.3,i,i,i,i
CC(=O)NNC(=S)NC(=O)C(c1ccccc1)c1ccccc1,i,0.91,i,i,i,35*
CCN(CC)CCNC(=O)c1ccc(NC(=O)c2cccc(S(=O)(=O)N3c4ccccc4CC3C)c2)cc1 (centres undefined),i,0.05,-8.4*,i,i,i
CCN(CC)c1ccc(/C=N/N=C(N)N)c(O)c1,-5.5*,-2.2,i,7.8*,i,i
CCOc1ccc2[nH]c3c(NCCCOC)ncnc3c2c1,i,-1.3,i,i,i,i
CCOC(=O)c1ccc(N2C(=O)C3CC=CCC3C2=O)cc1 (centres undefined),i,0.01,i,i,i,i
O=C(COc1ccc(Cl)cc1)NCc1nnc(SCC(=O)c2ccccc2)o1,i,0.02,i,i,i,i
COc1ccc(CN(C(=O)c2cc3ccccc3oc2=O)C2CCCC2)cc1,-5*,-0.19,i,i,i,i
COc1ccc(C(=O)COC(=O)CCNS(=O)(=O)c2ccccc2)cc1Br,-5.6*,1.4,i,i,i,i
Cc1ccc(NC(=O)C(Nc2cccc(C)c2)c2ccccc2)cc1 (centres undefined),i,0.01,i,i,i,i
COc1ccc(Br)cc1C(=O)Nc1cccc(NC(=O)c2ccco2)c1,i,0.01,i,i,i,i
COC(=O)c1cc2ccccc2c(-c2c(OC)c(C(=O)OC)cc3ccccc23)c1OC,i,1.9,i,i,i,i
O=C1N=C(N2CCc3ccccc3C2)S/C1=C\c1cccc(O)c1,i,-0.89,-8.3*,i,i,i
Cc1ccsc1/C=c1\sc2ncnn2c1=O,i,0.03,i,6.6*,i,i
Cc1ccc(NCC(=O)N/N=C/c2ccncc2)cc1,i,0.46,i,i,i,i
COc1cccc(C2C3=C(N=c4s/c(=C\c5ccc(OCC(=O)O)cc5)c(=O)n42)c2ccccc2CC3)c1 (centres undefined),-7.5*,0.06,-8.4*,i,i,i
CN1C2CCC1/C(=C\c1ccccc1)C(=O)/C2=C\c1ccccc1,i,-1.4,i,12*,i,i
CCCOC(=O)CSC1=C(C#N)C(c2ccccc2Cl)CC(=O)N1 (centres undefined),i,-0.08,i,i,i,i
SMILES,MrgX1 antagonist,Kir21 inh,RGS4 act,MrgX1 allo act,RGS4 inh,MrgX1 ag
O=C(CCc1nc2sc3c(c2c(=O)[nH]1)CCCC3)N1CCN(c2ccccc2)CC1,-7.2*,0.52,i,i,i,i
COc1ccccc1-c1nnn(CC#N)n1,-7.5*,1.2,i,i,i,i
COc1ccc(CCNC(=O)CSc2nn(-c3ccccc3)c(=S)s2)cc1OC,i,-6.6*,i,i,i,i
OC(CNC1CCCCCC1)COc1cccc2ccccc12 (centres undefined),i,-4.9*,i,i,i,i
O=C(NCC(c1cccs1)N1CCOCC1)c1ccccc1NS(=O)(=O)c1cccc([N+](=O)[O-])c1 (centres undefined),i,0.85,i,i,i,i
COn1c2c(c3c4nonc4ccc31)CCCC2,i,-0.97,i,i,i,i
Cc1nn(-c2ccccc2)c(Cl)c1/C=N/NC(=O)c1ccc(NS(=O)(=O)c2cccs2)cc1,i,0.51,i,11*,i,i
CCCCCOc1ccc(CSC(=N)N)cc1[N+](=O)[O-],i,-8.5*,-7.8*,i,i,49*
CN1C(=O)C(N=Nc2ccccc2C(=O)O)N(C)C1=S (centres undefined),i,-0.42,i,i,i,48*
CC(C)(C)c1ccc(/C=C/C(=O)N2CCN(c3ncccn3)CC2)cc1,-6.3*,0.86,i,i,i,i
C/C(=N/NC(=O)c1cc(-c2cccc([N+](=O)[O-])c2)n[nH]1)c1ccc(Cl)cc1,i,-1.3,i,i,i,i
CC(C)C(=O)Nc1ccc(C(=O)NNC(=S)NC(=O)c2cccs2)cc1,i,1.8,i,i,i,i
N#CC1(CCCN2CCCCC2)c2ccccc2CCc2ccccc21,i,-5.6*,i,i,i,i
COCCNC(=O)C(=O)N/N=C(\C)CC(=O)Nc1ccc(Cl)cc1Cl,-6.4*,-0.09,i,i,i,i
CN(C)c1cc(Nc2ccc(O)cc2)c([N+](=O)[O-])c2nonc12,i,0.03,i,i,i,i
Cc1ccc(C(=O)NC(=S)NNC(=O)c2ccc([N+](=O)[O-])cc2)cc1,i,0.05,i,i,i,40*
CCNC(=O)/C(C#N)=C/c1c(N2CCN(c3cccc(Cl)c3)CC2)nc2c(C)cccn2c1=O,i,1.5,-11*,i,i,i
CCOc1ccc(S(=O)(=O)NCc2ccco2)cc1,i,2.1,i,i,i,i
